Results: PMC3658146 (Clinical cancer research : an official journal of the …, 2013)
Where “and” joins values, the source holds several entries; their conditions need not be identical. Equal values may be shown once. Read-outs that look alike come from different tables or passages of the source. Each block holds one molecule with its values, some of them ahead of it.

What was measured:
[1] = Urinary recovery of IPdR and metabolites after a single oral dose of IPdR; format: in vivo, human (patients with advanced malignancies); settings: patients receiving 2400 mg of IPdR
In short: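 Urine was collected pre-dose and then at each void over 24 h, with volumes recorded and aliquots stored at −80°C. Samples underwent liquid–liquid extraction and LC–MS/MS for IPdR, IdUrd, IP and IUra, with BrdUrd and BrUra as internal standards. Calibration covered 0.1–50 μM in patient pre-dose urine. Samples above 50 μM were diluted 1:10 and reanalyzed. The quantitation limit was 0.1 μM for IPdR and IdUrd and 0.25 μM for IP and IUra.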

[2] = rats, oral IPdR, sustained for at least 6 hours; cited from earlier work
[3] = Safety assessment for 14 days after a single oral dose of IPdR; format: in vivo, human (patients with advanced malignancies); settings: single oral dose 150-2400 mg, 10 patients, 14 days follow-up
In short: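 After a single oral dose on day 1 (150–2400 mg), patients were followed for 14 days. Complete blood counts with differential and serum chemistries were done at baseline, day 2 and day 14, with grading by CTCAE v4.0. Significant toxicity was defined as a drug-related event within 14 days at grade ≥2 non-hematologic (excluding correctable electrolytes), grade ≥2 thrombocytopenia, or grade ≥3 anemia/leucopenia/neutropenia. Each next patient enrolled only after the prior one completed 2 weeks.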

[4] = Plasma pharmacokinetics after a single oral dose of IPdR; format: in vivo, human (patients with advanced malignancies)
In short: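 Patients received a single oral dose of 150, 300, 600, 1200 or 2400 mg, with one patient per level and 6 at 2400 mg. Blood was drawn pre-dose and at 5, 15, 30 min and 1, 2, 4, 10, 24 h, and plasma was kept at −80°C. After solvent deproteinization, IPdR, IdUrd, IP and IUra were measured by C18 LC–MS/MS. BrdUrd and BrUra served as internal standards, with calibration at 0.1–50 μM in control plasma.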

[5] = athymic mice, ≤ 1500 mg/kg/day for 6 to 14 days; cited from earlier work
[6] = rats, for 28 days; cited from earlier work
[7] = mice, oral IPdR, sustained for at least 6 hours; cited from earlier work
[8] = system: dihydropyrimidine dehydrogenase; settings: stated without reference; cited from earlier work
anaplastic astrocytoma = settings: patients with anaplastic astrocytoma, radiation combined with IdUrd; cited from earlier work
[9] = clinical, reason for c.i.v. infusion; cited from earlier work
tumor = settings: c.i.v. IdUrd; cited from earlier work
ovarian cancer = settings: patients with ovarian cancer, intraperitoneal IdUrd; cited from earlier work

detection in urine samples [1]: detectable
SMILES: O=c1ncc(I)c[nH]1 [IP, 5-iodo-2-pyrimidinone]

SMILES: O=c1ncc(I)cn1[C@H]1C[C@H](O)[C@@H](CO)O1 [IPdR, 5-iodo-2-pyrimidinone-2′-deoxyribose]
plasma concentrations of IPdR [2]: > 100 µM | dose recovered in urine over 24 hours ([1]; IPdR and metabolites): Twelve | detection in urine samples [1]: detectable | drug-related adverse events [3]: no drug-related adverse events | IPdR AUC ([4]; plasma, single oral IPdR 150 mg, one patient): 3.4 μM-hr | IPdR AUC ([4]; plasma, single oral IPdR 600 mg, one patient): 8.3 μM-hr | IPdR AUC ([4]; plasma, single oral IPdR 1200 mg, one patient): 0.7 μM-hr | IPdR AUC ([4]; plasma, single oral IPdR 2400 mg, mean of 6 patients): 15.6 μM-hr | Cmax ([4]; read-out: IPdR Cmax, plasma, single oral IPdR 150 mg, one patient): 0.6 µM | Cmax ([4]; read-out: IPdR Cmax, plasma, single oral IPdR 600 mg, one patient): 0.93 µM | Cmax ([4]; read-out: IPdR Cmax, plasma, single oral IPdR 1200 mg, one patient): 0.95 µM | Cmax ([4]; read-out: IPdR Cmax, plasma, single oral IPdR 2400 mg, mean of 6 patients): 4.3 µM | toxicities after daily oral doses [5]: no significant toxicities | tolerable dose for repeat dose studies [6]: 2000 mg/kg/day | plasma concentrations of IPdR [7]: > 100 µM

detection in urine samples [1]: detectable | share of the metabolites measured in urine ([1]; 24 hours): 90 ± 13% | concentration at 10 hours ([4]; human, plasma, oral, 2400 mg): ~100 µM | AUC ([4]; human, plasma, po, 150 mg): 1 µM·h | Cmax ([4]; human, plasma, po, 150 mg): 0.2 µM | AUC ([4]; human, plasma, po, 300 mg): 4.5 µM·h | Cmax ([4]; human, plasma, po, 300 mg): 0.8 µM | AUC ([4]; human, plasma, po, 600 mg): 17.2 µM·h | Cmax ([4]; human, plasma, po, 600 mg): 4.5 µM | AUC ([4]; human, plasma, po, 1200 mg): 103 µM·h | Cmax ([4]; human, plasma, po, 1200 mg): 34.2 µM | AUC ([4]; human, plasma, po, 2400 mg): 1060 µM·h | Cmax ([4]; human, plasma, po, 2400 mg): 133 µM | time of peak IUra plasma level post IPdR administration ([4]; single oral IPdR 2400 mg): 3.3 ± 1.0 hours and 3.3 (± 1.0) hours
SMILES: O=c1[nH]cc(I)c(=O)[nH]1 [IUra, 5-iodouracil]
effect on the enzyme dihydropyrimidine dehydrogenase [8]: inhibits

detection in urine samples [1]: detectable | AUC ([4]; human, plasma, po, 150 mg): 1.7 µM·h | Cmax ([4]; human, plasma, po, 150 mg): 0.8 µM | AUC ([4]; human, plasma, po, 300 mg): 0.3 µM·h | Cmax ([4]; human, plasma, po, 300 mg): 0.3 µM | AUC ([4]; human, plasma, po, 600 mg): 3.2 µM·h | Cmax ([4]; human, plasma, po, 600 mg): 1.8 µM | AUC ([4]; human, plasma, po, 1200 mg): 4.7 µM·h | Cmax ([4]; human, plasma, po, 1200 mg): 2.1 µM | AUC ([4]; human, plasma, po, 2400 mg): 12.2 µM·h | Cmax ([4]; human, plasma, po, 2400 mg): 4 µM | half-life ([4]; human, plasma, po, 2400 mg): 1.5 h | time of peak IdUrd plasma level after IPdR administration ([4]; single oral IPdR 2400 mg, 6 patients, mean ± SD): 1.67 ± 1.21 h
SMILES: O=c1[nH]c(=O)n([C@H]2C[C@H](O)[C@@H](CO)O2)cc1I [IdUrd, 5-iodo-2′-deoxyuridine, reference compound]
median survival (anaplastic astrocytoma): 3.2 years | patients surviving at 5 years (anaplastic astrocytoma): 33% | half-life [9]: in the order of minutes | patients with tumor shrinkage (tumor): 6 out of 11 | effect on ascites (ovarian cancer): disappearance of ascites
